Reference: ChEMBL document CHEMBL5303300, “EUbOPEN Chemogenomics Library - Multiplex” (2023)
Values joined by “and” are separate entries in the source; they are usually repeats but may differ in a detail not shown here. Equal values may be shown once.

Test system: U2OS
Assay: Multiplex assay against U2OS
Assay type: toxicity, cell-based
Settings: human, number of replicates 2
Summary of the method: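 Cells stained live at seeding with Hoechst33342, BioTracker Green Microtubule Cytoskeleton Dye, MitoTracker Red and Annexin V Alexa Fluor 680 were imaged on a CQ1 microscope at 37°C and 5% CO2 after compound addition. Their classification by CellPathfinder machine-learning gating ran from Hoechst high-intensity objects versus normal cells, to healthy, pyknosed or fragmented nuclei among normal cells, to mitotic or apoptotic among pyknosed cells. Tubulin, mitochondrial-mass and membrane-permeability phenotypes are per cents of healthy-nucleus cells.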

[1] = 12 h, 1 µM, compound concentration 1 uM
[2] = 12 h, 10 µM, compound concentration 10 uM
[3] = 24 h, 1 µM, compound concentration 1 uM
[4] = 24 h, 10 µM, compound concentration 10 uM
[5] = 48 h, 1 µM, compound concentration 1 uM
[6] = 48 h, 10 µM, compound concentration 10 uM

COc1ccncc1C(=O)NC(=O)Nc1ccc(-c2ccccc2)c(C(F)(F)F)c1
Population Apoptotic (%) [1]: 33% and 36% | Population Healthy Nuclei (%) [1]: 65% and 86% | Population Hoechst High Intensity Objects (%) [1]: 0% | Population Membrane Permeable-Phenotype (%) [1]: 0% and 1% | Population Mitochondria Different-Phenotype (%) [1]: 0% and 1% | Population Mitotic Cells (%) [1]: 66% and 63% | Population Normal (%) [1]: 100% | Population Pyknosed Nuclei (%) [1]: 11% and 9% | Population Tubulin-Different-Phenotype (%) [1]: 58% and 88% | Population Apoptotic (%) [2]: 25% and 33% | Population Fragmented Nuclei (%) [2]: 8% and 2% | Population Healthy Nuclei (%) [2]: 75% and 88% | Population Hoechst High Intensity Objects (%) [2]: 0% | Population Membrane Permeable-Phenotype (%) [2]: 2% and 1% | Population Mitochondria Different-Phenotype (%) [2]: 2% and 1% | Population Mitotic Cells (%) [2]: 75% and 66% | Population Normal (%) [2]: 100% | Population Pyknosed Nuclei (%) [2]: 16% and 9% | Population Tubulin-Different-Phenotype (%) [2]: 67% and 78% | Population Apoptotic (%) [3]: 66% and 57% | Population Healthy Nuclei (%) [3]: 63% and 90% | Population Hoechst High Intensity Objects (%) [3]: 0% | Population Membrane Permeable-Phenotype (%) [3]: 4% and 2% | Population Mitochondria Different-Phenotype (%) [3]: 0% and 1% | Population Mitotic Cells (%) [3]: 33% and 42% | Population Normal (%) [3]: 100% | Population Pyknosed Nuclei (%) [3]: 15% and 6% | Population Tubulin-Different-Phenotype (%) [3]: 62% and 89% | Population Apoptotic (%) [4]: 66% and 31% | Population Fragmented Nuclei (%) [4]: 1% and 3% | Population Healthy Nuclei (%) [4]: 93% and 90% | Population Hoechst High Intensity Objects (%) [4]: 0% | Population Membrane Permeable-Phenotype (%) [4]: 5% and 0% | Population Mitochondria Different-Phenotype (%) [4]: 0% | Population Mitotic Cells (%) [4]: 33% and 68% | Population Normal (%) [4]: 100% | Population Pyknosed Nuclei (%) [4]: 5% and 6% | Population Tubulin-Different-Phenotype (%) [4]: 72% and 79% | Population Apoptotic (%) [5]: 60% and 43% | Population Healthy Nuclei (%) [5]: 70% and 90% | Population Hoechst High Intensity Objects (%) [5]: 0% | Population Membrane Permeable-Phenotype (%) [5]: 2% and 1% | Population Mitochondria Different-Phenotype (%) [5]: 2% and 0% | Population Mitotic Cells (%) [5]: 40% and 56% | Population Normal (%) [5]: 100% | Population Pyknosed Nuclei (%) [5]: 10% and 7% | Population Tubulin-Different-Phenotype (%) [5]: 65% and 90% | Population Apoptotic (%) [6]: 23% and 69% | Population Fragmented Nuclei (%) [6]: 7% and 2% | Population Healthy Nuclei (%) [6]: 81% and 93% | Population Hoechst High Intensity Objects (%) [6]: 0% | Population Membrane Permeable-Phenotype (%) [6]: 0% | Population Mitochondria Different-Phenotype (%) [6]: 0% | Population Mitotic Cells (%) [6]: 76% and 30% | Population Normal (%) [6]: 100% and 99% | Population Pyknosed Nuclei (%) [6]: 10% and 4% | Population Tubulin-Different-Phenotype (%) [6]: 83%

O=C1NC(=O)C(c2ccccc2[N+](=O)[O-])=C1Nc1ccc(O)c(Cl)c1
Population Apoptotic (%) [1]: 100% and 38% | Population Fragmented Nuclei (%) [1]: 12% and 5% | Population Healthy Nuclei (%) [1]: 80% and 83% | Population Hoechst High Intensity Objects (%) [1]: 0% | Population Membrane Permeable-Phenotype (%) [1]: 0% and 1% | Population Mitochondria Different-Phenotype (%) [1]: 0% | Population Normal (%) [1]: 100% | Population Pyknosed Nuclei (%) [1]: 8% and 10% | Population Tubulin-Different-Phenotype (%) [1]: 85% and 90% | Population Apoptotic (%) [2]: 80% and 37% | Population Fragmented Nuclei (%) [2]: 9% and 5% | Population Healthy Nuclei (%) [2]: 68% and 83% | Population Hoechst High Intensity Objects (%) [2]: 0% and 3% | Population Membrane Permeable-Phenotype (%) [2]: 6% and 3% | Population Mitochondria Different-Phenotype (%) [2]: 6% and 0% | Population Normal (%) [2]: 100% and 96% | Population Pyknosed Nuclei (%) [2]: 22% and 10% | Population Tubulin-Different-Phenotype (%) [2]: 73% and 92% | Total Cell Count [2]: 22 | Population Apoptotic (%) [3]: 40% and 37% | Population Healthy Nuclei (%) [3]: 67% and 86% | Population Hoechst High Intensity Objects (%) [3]: 0% | Population Membrane Permeable-Phenotype (%) [3]: 4% and 2% | Population Mitochondria Different-Phenotype (%) [3]: 0% | Population Mitotic Cells (%) [3]: 60% and 62% | Population Normal (%) [3]: 100% | Population Pyknosed Nuclei (%) [3]: 14% and 10% | Population Tubulin-Different-Phenotype (%) [3]: 73% and 92% | Population Apoptotic (%) [4]: 66% and 31% | Population Fragmented Nuclei (%) [4]: 8% and 5% | Population Healthy Nuclei (%) [4]: 73% and 84% | Population Hoechst High Intensity Objects (%) [4]: 0% | Population Membrane Permeable-Phenotype (%) [4]: 4% and 1% | Population Mitochondria Different-Phenotype (%) [4]: 4% and 0% | Population Mitotic Cells (%) [4]: 33% and 68% | Population Normal (%) [4]: 100% and 99% | Population Pyknosed Nuclei (%) [4]: 17% and 10% | Population Tubulin-Different-Phenotype (%) [4]: 84% and 95% | Population Apoptotic (%) [5]: 71% and 55% | Population Fragmented Nuclei (%) [5]: 9% and 3% | Population Healthy Nuclei (%) [5]: 80% and 90% | Population Hoechst High Intensity Objects (%) [5]: 0% | Population Membrane Permeable-Phenotype (%) [5]: 1% | Population Mitochondria Different-Phenotype (%) [5]: 0% | Population Mitotic Cells (%) [5]: 28% and 44% | Population Normal (%) [5]: 100% | Population Pyknosed Nuclei (%) [5]: 10% and 5% | Population Tubulin-Different-Phenotype (%) [5]: 86% and 93% | Population Apoptotic (%) [6]: 22% and 31% | Population Fragmented Nuclei (%) [6]: 5% and 7% | Population Healthy Nuclei (%) [6]: 77% and 85% | Population Hoechst High Intensity Objects (%) [6]: 0% and 2% | Population Membrane Permeable-Phenotype (%) [6]: 2% and 0% | Population Mitochondria Different-Phenotype (%) [6]: 2% and 0% | Population Mitotic Cells (%) [6]: 77% and 68% | Population Normal (%) [6]: 100% and 97% | Population Pyknosed Nuclei (%) [6]: 16% and 7% | Population Tubulin-Different-Phenotype (%) [6]: 92% and 98%
